Values after ≈ are worked out from the molar mass of the structure shown. Active and inactive are the calls of the source. No cut-off for these calls is given here. Residues, ends and D or L forms follow the SMILES beside them. *: point of attachment. Boc = CC(C)(C)OC(=O)*; NHBn = c1ccc(CN*)cc1
Legend:
[1] = test system: Candida; assay: Antifungal activity against Candida; type: functional
[2] = test system: Cryptococcus neoformans; assay: Antifungal activity against Cryptococcus neoformans ATCC 90113 after 70 to 74 hrs by alamar blue dye based CLSI method; type: functional
[3] = test system: LLC-PK1; assay: Cytotoxicity against pig LLC-PK1 cells assessed as reduction in cell viability after 48 hrs by neutral red uptake assay; type: cell-based, Sus scrofa; conditions: llc-pk1, 48 h
Summary of the method: (§1)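 Cells seeded at 25 000 per well and grown 24 h to confluence, then exposed to peptides up to 10 μg/mL for 48 h; viability by modified neutral red uptake; doxorubicin positive control, DMSO negative control.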

[4] = test system: SK-OV-3; assay: Cytotoxicity against human SKOV3 cells assessed as reduction in cell viability after 48 hrs by neutral red uptake assay; type: cell-based; conditions: sk-ov-3, 48 h; summary of the method: as §1
[5] = Selectivity index, ratio of cytotoxicity against pig LLC-PK1 cells to IC50 for Cryptococcus neoformans ATCC 90113; type: toxicity, cell-based; conditions: read-out: Selectivity Index
[6] = Selectivity index, ratio of cytotoxicity against human BT549 cells to IC50 for Cryptococcus neoformans ATCC 90113; type: toxicity, cell-based; conditions: read-out: Selectivity Index
[7] = Selectivity index, ratio of cytotoxicity against human SK-MEL cells to IC50 for Cryptococcus neoformans ATCC 90113; type: toxicity, cell-based; conditions: read-out: Selectivity Index
[8] = test system: Aspergillus; assay: Antifungal activity against Aspergillus; type: functional
[9] = test system: Vero; assay: Cytotoxicity against African green monkey Vero cells assessed as reduction in cell viability after 48 hrs by neutral red uptake assay; type: cell-based; conditions: chlorocebus sabaeus; summary of the method: as §1
[10] = test system: SK-MEL; assay: Cytotoxicity against human SK-MEL cells assessed as reduction in cell viability after 48 hrs by neutral red uptake assay; type: cell-based; summary of the method: as §1
[11] = test system: BT-549; assay: Cytotoxicity against human BT549 cells assessed as reduction in cell viability after 48 hrs by neutral red uptake assay; type: cell-based; conditions: bt-549, 48 h; summary of the method: as §1
[12] = test system: Escherichia coli; assay: Antibacterial activity against Escherichia coli ATCC 35218 after 16 to 20 hrs by alamar blue dye based CLSI method; type: functional
[13] = Selectivity index, ratio of cytotoxicity against African green monkey VERO cells to IC50 for Cryptococcus neoformans ATCC 90113; type: toxicity, cell-based; conditions: read-out: Selectivity Index
[14] = Selectivity index, ratio of cytotoxicity against human SKOV3 cells to IC50 for Cryptococcus neoformans ATCC 90113; type: toxicity, cell-based; conditions: read-out: Selectivity Index

SMILES	MIC [2]	Activity [1]	IC50 [2]	MFC [2]	Activity [3]	Activity [4]	selectivity ratio [5]	selectivity ratio [6]	selectivity ratio [7]	Activity [8]	Activity [9]	Activity [10]	Activity [11]	Activity [12]	selectivity ratio [13]	selectivity ratio [14]
COC(=O)[C@H](Cc1c[nH]cn1)NC(=O)[C@H](Cc1c[nH]c2ccccc12)NC(=O)[C@@H](N)Cc1c[nH]cn1 (H-His-Trp-His-OMe)	20 µg/mL (≈ 40.6 µM)	inactive	9.81 µg/mL (≈ 19.9 µM)	20 µg/mL (≈ 40.6 µM)	> 10 µg/mL	> 10 µg/mL	> 1	> 1	> 1	inactive	> 10 µg/mL	> 10 µg/mL	> 10 µg/mL	inactive	> 1	> 1
COC(=O)[C@H](Cc1c[nH]c(-c2ccccc2)n1)NC(=O)[C@H](Cc1c[nH]c2ccccc12)NC(=O)[C@@H](N)Cc1c[nH]c(-c2ccccc2)n1	10 µg/mL (≈ 15.5 µM)	inactive	3.71 µg/mL (≈ 5.75 µM)	10 µg/mL (≈ 15.5 µM)	> 10 µg/mL	> 10 µg/mL	> 2.7	> 2.7	> 2.7	inactive	> 10 µg/mL	> 10 µg/mL	> 10 µg/mL	inactive	> 2.7	> 2.7
COC(=O)[C@H](Cc1c[nH]c(-c2ccc(-c3ccccc3)cc2)n1)NC(=O)[C@H](Cc1c[nH]c2ccccc12)NC(=O)[C@H](Cc1c[nH]c(-c2ccc(-c3ccccc3)cc2)n1)NC(=O)OC(C)(C)C		inactive	> 20 µg/mL		> 10 µg/mL	> 10 µg/mL				inactive	> 10 µg/mL	> 10 µg/mL	> 10 µg/mL	inactive		
CC(C)(C)OC(=O)N[C@@H](Cc1c[nH]c(-c2ccc(C(C)(C)C)cc2)n1)C(=O)N[C@@H](Cc1c[nH]c2ccccc12)C(=O)N[C@@H](Cc1c[nH]c(-c2ccc(C(C)(C)C)cc2)n1)C(=O)NCc1ccccc1		inactive	> 20 µg/mL		> 10 µg/mL	> 10 µg/mL				inactive	> 10 µg/mL	> 10 µg/mL	> 10 µg/mL	inactive		
COC(=O)[C@H](Cc1c[nH]c(-c2ccc(C(C)(C)C)cc2)n1)NC(=O)[C@H](Cc1c[nH]c2ccccc12)NC(=O)[C@H](Cc1c[nH]c(-c2ccc(C(C)(C)C)cc2)n1)NC(=O)OC(C)(C)C	5 µg/mL (≈ 5.83 µM)	inactive	1.27 µg/mL (≈ 1.48 µM)	5 µg/mL (≈ 5.83 µM)	> 10 µg/mL	> 10 µg/mL	> 7.9	> 7.9	> 7.9	inactive	> 10 µg/mL	> 10 µg/mL	> 10 µg/mL	inactive	> 7.9	> 7.9
N[C@@H](Cc1c[nH]c(-c2ccc(-c3ccccc3)cc2)n1)C(=O)N[C@@H](Cc1c[nH]c2ccccc12)C(=O)N[C@@H](Cc1c[nH]c(-c2ccc(-c3ccccc3)cc2)n1)C(=O)NCc1ccccc1	2.5 µg/mL (≈ 2.87 µM)	inactive	1.4 µg/mL (≈ 1.61 µM)	2.5 µg/mL (≈ 2.87 µM)	> 10 µg/mL	> 10 µg/mL	> 7.1	> 7.1	> 7.1	inactive	> 10 µg/mL	> 10 µg/mL	> 10 µg/mL	inactive	> 7.1	> 7.1
CC(C)(C)OC(=O)N[C@@H](Cc1c[nH]c(-c2ccc(-c3ccccc3)cc2)n1)C(=O)N[C@@H](Cc1c[nH]c2ccccc12)C(=O)N[C@@H](Cc1c[nH]c(-c2ccc(-c3ccccc3)cc2)n1)C(=O)NCc1ccccc1		inactive	> 20 µg/mL		> 10 µg/mL	> 10 µg/mL				inactive	> 10 µg/mL	> 10 µg/mL	> 10 µg/mL	inactive		

Continued, in another order:

MIC [2]	SMILES	Activity [1]	IC50 [2]	MFC [2]	Activity [3]	Activity [4]	selectivity ratio [5]	selectivity ratio [6]	selectivity ratio [7]	Activity [8]	Activity [9]	Activity [10]	Activity [11]	Activity [12]	selectivity ratio [13]	selectivity ratio [14]
> 20 µg/mL	COc1ccc(-c2nc(C[C@H](NC(=O)[C@H](Cc3c[nH]c4ccccc34)NC(=O)[C@@H](N)Cc3c[nH]c(-c4ccc(OC)cc4)n3)C(=O)NCc3ccccc3)c[nH]2)cc1	inactive	7.2 µg/mL (≈ 9.23 µM)	> 20 µg/mL	> 10 µg/mL	> 10 µg/mL	> 1.4	> 1.4	> 1.4	inactive	> 10 µg/mL	> 10 µg/mL	> 10 µg/mL	inactive	> 1.4	> 1.4
1.25 µg/mL (≈ 1.87 µM)	CC(C)(C)OC(=O)N[C@@H](Cc1cnc[nH]1)C(=O)N[C@@H](Cc1c[nH]c2ccccc12)C(=O)N[C@@H](Cc1cnc[nH]1)C(=O)NCc1ccccc1 (Boc-His-Trp-His-NHBn)	inactive		1.25 µg/mL (≈ 1.87 µM)	> 10 µg/mL	> 10 µg/mL	> 12.5	> 12.5	> 12.5	inactive	> 10 µg/mL	> 10 µg/mL	> 10 µg/mL	inactive	> 12.5	> 12.5
10 µg/mL (≈ 13.4 µM)	Cc1ccc(-c2nc(C[C@H](NC(=O)[C@H](Cc3c[nH]c4ccccc34)NC(=O)[C@@H](N)Cc3c[nH]c(-c4ccc(C)cc4)n3)C(=O)NCc3ccccc3)c[nH]2)cc1	inactive	5.56 µg/mL (≈ 7.43 µM)	10 µg/mL (≈ 13.4 µM)	> 10 µg/mL	> 10 µg/mL	> 1.8	> 1.8	> 1.8	inactive	> 10 µg/mL	> 10 µg/mL	> 10 µg/mL	inactive	> 1.8	> 1.8
> 20 µg/mL	Cc1ccc(-c2nc(C[C@H](NC(=O)OC(C)(C)C)C(=O)N[C@@H](Cc3c[nH]c4ccccc34)C(=O)N[C@@H](Cc3c[nH]c(-c4ccc(C)cc4)n3)C(=O)NCc3ccccc3)c[nH]2)cc1	inactive	12.6 µg/mL (≈ 14.9 µM)	> 20 µg/mL	> 10 µg/mL	> 10 µg/mL				inactive	> 10 µg/mL	> 10 µg/mL	> 10 µg/mL	inactive		
> 20 µg/mL	COC(=O)[C@H](Cc1c[nH]c(-c2ccccc2)n1)NC(=O)[C@H](Cc1c[nH]c2ccccc12)NC(=O)[C@H](Cc1c[nH]c(-c2ccccc2)n1)NC(=O)OC(C)(C)C	inactive	9.14 µg/mL (≈ 12.3 µM)	> 20 µg/mL	> 10 µg/mL	> 10 µg/mL	> 1.1	> 1.1	> 1.1	inactive	> 10 µg/mL	> 10 µg/mL	> 10 µg/mL	inactive	> 1.1	> 1.1
10 µg/mL (≈ 17.6 µM)	N[C@@H](Cc1cnc[nH]1)C(=O)N[C@@H](Cc1c[nH]c2ccccc12)C(=O)N[C@@H](Cc1cnc[nH]1)C(=O)NCc1ccccc1 (H-His-Trp-His-NHBn)	inactive		10 µg/mL (≈ 17.6 µM)	> 10 µg/mL	> 10 µg/mL	> 1.2	> 1.2	> 1.2	inactive	> 10 µg/mL	> 10 µg/mL	> 10 µg/mL	inactive	> 1.2	> 1.2

— ChEMBL document CHEMBL4011658 (J Med Chem, 2017)
